Biological target: Melanocortin receptor 4 (Mus musculus, UniProt P56450)
Test: Effective concentration for mouse Melanocortin-4 receptor
In short: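 HEK-293 cells stably expressing mouse melanocortin receptors (G418-selected) were transiently transfected with a CRE/β-galactosidase reporter. Lysates were incubated with ONPG at 37° and read at OD405. Signals were normalized to relative protein (OD595) and to forskolin response. EC50 came from nonlinear least-squares fits of duplicate experiments in quadruplet or more.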

Sequence of Melanocortin receptor 4 (P56450 whole entry): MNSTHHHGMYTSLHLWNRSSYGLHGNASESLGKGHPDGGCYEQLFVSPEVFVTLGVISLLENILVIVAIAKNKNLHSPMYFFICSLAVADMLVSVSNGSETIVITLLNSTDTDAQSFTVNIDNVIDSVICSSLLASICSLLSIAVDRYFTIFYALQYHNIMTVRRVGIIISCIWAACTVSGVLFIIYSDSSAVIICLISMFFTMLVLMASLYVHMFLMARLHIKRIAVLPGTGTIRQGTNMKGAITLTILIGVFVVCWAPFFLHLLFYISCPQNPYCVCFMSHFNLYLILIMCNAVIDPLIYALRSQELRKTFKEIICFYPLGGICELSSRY

Row | EC50 | Structure (SMILES)
1 | 0.57 nM | C[C@@H]1NC(=O)[C@H](CC(N)=O)NC(=O)[C@H](Cc2c[nH]c3ccccc23)NC(=O)[C@H](CCCNC(=N)N)NC(=O)[C@@H](Cc2cccc3ccccc23)NC(=O)[C@H](Cc2cnc[nH]2)NC(=O)[C@@H](NC(=O)[C@@H](N)Cc2ccc(O)cc2)CC(=O)N([C@@H](Cc2ccc(O)cc2)C(N)=O)C(C)(C(=O)O)NC(=O)[C@H](Cc2ccccc2)NC1=O (some centres not stated)
2 | 0.57 nM | C[C@@H]1NC(=O)[C@H](CC(N)=O)NC(=O)[C@H](Cc2c[nH]c3ccccc23)NC(=O)[C@H](CCCNC(=N)N)NC(=O)[C@@H](Cc2ccc(-c3ccccc3)cc2)NC(=O)[C@H](Cc2cnc[nH]2)NC(=O)[C@@H](NC(=O)[C@@H](N)Cc2ccc(O)cc2)CC(=O)N([C@@H](Cc2ccc(O)cc2)C(N)=O)C(C)(C(=O)O)NC(=O)[C@H](Cc2ccccc2)NC1=O (some centres not stated)
